Data on 4 compounds can be found in article PMC8553955 (Plant Communications, 2021).

Experiment [1] concerns PrKAI2d3. Description: Enzymatic assays with profluorescent probes and p-nitrophenyl acetate. Type of experiment: biochemical, Phelipanche ramosa.
Experiment [2] has as its system Phelipanche ramosa seeds. Description: Inhibition of P. ramosa germination stimulation induced by GR24 or 2-PEITC. Type of experiment: in vivo. In a few lines:
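Seeds from a genetic-group-1 population were surface-sterilized and conditioned in darkness at 21°C. Germination was stimulated with 10 nM (±)-GR24 or 100 nM 2-PEITC in the presence of test compound. Maximum inhibition and IC50 were derived from the response.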

The test system of experiment [3] is Phelipanche ramosa seeds. Description: Germination stimulation activity assay on P. ramosa seeds. The conditions noted are these: in vivo.
The test system of experiment [4] is PrKAI2d3. Nature of the experiment: Thermostability of PrKAI2d3 by nanoDSF. Type of experiment: binding, Phelipanche ramosa. The conditions noted are these: PrKAI2d3 at 10 μM, ligands at 100 μM. In a few lines:
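Protein at about 10 μM in PBS (100 mM phosphate pH 6.8, 150 mM NaCl) was mixed with ligand or no ligand. Intrinsic fluorescence (350/330 nm ratio) was recorded over a 1°C/min temperature ramp at 55% excitation. Apparent Tm was taken from the first derivative of the ratio curve.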
(In general: Differential scanning fluorimetry follows unfolding on heating by fluorescence.)

Experiment [5] relates to A. thaliana htl-3/p35S::GFP-PrKAI2d3 seeds. Description: Arabidopsis germination assay, htl-3 complemented with PrKAI2d3. It counts as in vivo, Arabidopsis thaliana. The conditions noted are these: Arabidopsis Col-0, htl-3 and the three p35S::GFP-PrKAI2d3 complemented lines; data not shown. The method in brief: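 After-ripened (≥6 weeks), surface-sterilized seeds were suspended in 1 mM HEPES pH 7.5 at 10 mg/mL and dispensed at about 20–25 seeds per well. Stimulant (GR24 isomers) or DMSO control was added. Plates were incubated either 5 days at 25°C in darkness or, for thermo-inhibition, 7 days at 32–34°C under constant light (10 μmol m−2 s−1). Germination was scored as radicle protrusion. Groups were compared by Kruskal–Wallis.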

For experiment [6], the system named is rice (Oryza sativa). The conditions noted are these: high concentration (50 μM); ref Nakamura et al., 2013; cited from earlier work.
The test system of experiment [7] is pea (Pisum sativum) shoot branching. Nature of the experiment: Pea shoot branching assay. Type of experiment: in vivo. The conditions noted are these: direct injection in the stem, 100 μM, rms1-10.
The subject of experiment [8] is Striga hermonthica seeds. Nature of the experiment: Germination stimulation activity assay on S. hermonthica seeds. Type of experiment: in vivo. In a few lines:
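Surface-sterilized seeds were conditioned in darkness at 30°C. Compounds were dissolved at 10 mM in DMSO, serially diluted in water/DMSO 9:1, and applied at 10−13 to 10−6 M (final water/DMSO 99:1). Controls were 1% DMSO (negative) and 1 μM (±)-GR24 (positive). Germination was expressed relative to the positive control in each assay, with at least three repeats. EC50 came from a four-parameter logistic fit.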

Experiment [9] relates to A. thaliana htl-3/ShHTL7 seeds. Nature of the experiment: Arabidopsis germination assay, htl-3 expressing ShHTL7. It counts as in vivo.

SMILES strings stand for the structures.

For `CC(=O)Oc1ccc([N+](=O)[O-])cc1` [p-NPA, para-nitrophenyl acetate], the “PrKAI2d3 hydrolase activity with generic substrate, in words” value in experiment [1] was “no hydrolytic activity was detected”.
As to `CC1=CC(=O)CC(C)(C)[C@@]1(O)/C=C/C(C)=C\C(=O)O` [ABA, abscisic acid], the half-maximal inhibitory concentration (IC50) (in general, the midpoint of a concentration-inhibition curve) in experiment [2] (2-PEITC (100 nM)) was determined as 34 nM; in experiment [2] (GR24 (10 nM)) it was 100 nM.
For `S=C=NCCc1ccccc1` [2-PEITC, phenethyl isothiocyanate], the “Seeds of P. ramosa fold less sensitive than to (±)-GR24” value in experiment [3] is recorded as “approximately 10 000 fold”. Also, in experiment [4], the “apparent melting temperature (Tm)” value was found to be 45.1 °C. In addition, the “sensitivity of germination in words” value in experiment [5] is recorded as “insensitive”.
With `CC1=CC(O)OC1=O` [D-OH, 4-Hydroxy-2-methylbut-2-en-4-olide], the “bioactivity in rice, in words” value in [6] is given as “bioactive”. Besides, the “effect on branching control in pea, in words” value in experiment [7] is on record as “no effect on branching control”. The EC50 (in general, the concentration at which the effect is half-maximal) amounted to 1200 nM in [8] and 3100 nM in experiment [9].
